# Experimental data from ChEMBL document CHEMBL1127498, “Synthesis and DNA-sequence selectivity of a series of mono- and difunctional 9-aminoacridine nitrogen mustards” (J Med Chem, 1994).
# Tested on: HT-29
# Assay: Concentration required to inhibit colony formation by 50% in human colon carcinoma HT-29 cells
# Format: functional, cell-based
# Method in brief: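 HT-29 cells grown in Eagle's MEM with 15% heat-inactivated FBS. Exponential-phase cells (2 × 10⁵/mL) plated, treated 16-20 h later with a range of drug concentrations for 30 min at 37 °C in medium with 1% serum. Washed twice, trypsinized, replated in triplicate at 10^2, 10^3, 10^4 cells/25-cm² flask for colony counts. At least two independent experiments; untreated plating efficiency 40-65%.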
row,Structure (SMILES),IC50 [nM]
1,CCN(CCCl)CCNc1c2ccccc2nc2ccc(OC)cc12,1100
2,CCN(CCCl)CCCNc1c2ccccc2nc2ccc(OC)cc12,370
3,CCN(CCCl)CCCCCCNc1c2ccccc2nc2ccc(OC)cc12,750
4,CCN(CCCl)CCCCNc1c2ccccc2nc2ccc(OC)cc12,250
5,COc1ccc2nc3ccccc3c(NCCN(CCCl)CCCl)c2c1,110
6,CCN(CCCl)CCCCCNc1c2ccccc2nc2ccc(OC)cc12,700
7,COc1ccc2nc3ccccc3c(NCCCCN(CCCl)CCCl)c2c1,10
8,COc1ccc2nc3ccccc3c(NCCCN(CCCl)CCCl)c2c1,20
9,COc1ccc2nc3ccccc3c(NCCCCCN(CCCl)CCCl)c2c1,30
10,COc1ccc2nc3ccccc3c(NCCCCCCN(CCCl)CCCl)c2c1,60
11,CCN(CC)CCCC(C)Nc1c2ccc(Cl)cc2nc2ccc(OC)cc12 (stereo unspecified) [QUINACRINE],55000
